In the library only some 0.77% were active in any assay of this set; here they are far more common.
mIAP block – inhibitors of mouse IAP, primary screen, biochemical, luminescence, uHTS | intestinal alkaline phosphatase [Mus musculus] | purified mouse IAP, CDP-Star luminescence, 30 min | inhibition, % at 10 µM | 0.2% of 330,000 active;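 active = inhibition of at least 40% at 10 µM in the primary screen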
hIAP act – human IAP activators, primary screen, biochemical, luminescence, uHTS; 0.16% of 330,000 active; activation factor at 10 µM; Intestinal-type alkaline phosphatase (Homo sapiens), P09923; AID 2524, 2010; purified human IAP, CDP-Star luminescence, 30 min; stronger effect = higher value; 1 = vehicle-only enzyme, 0 = enzyme-free background;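 active = activation factor of the enzyme at least 2-fold when tested at 20 µM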
Target sequence (P09923 whole entry, looked up): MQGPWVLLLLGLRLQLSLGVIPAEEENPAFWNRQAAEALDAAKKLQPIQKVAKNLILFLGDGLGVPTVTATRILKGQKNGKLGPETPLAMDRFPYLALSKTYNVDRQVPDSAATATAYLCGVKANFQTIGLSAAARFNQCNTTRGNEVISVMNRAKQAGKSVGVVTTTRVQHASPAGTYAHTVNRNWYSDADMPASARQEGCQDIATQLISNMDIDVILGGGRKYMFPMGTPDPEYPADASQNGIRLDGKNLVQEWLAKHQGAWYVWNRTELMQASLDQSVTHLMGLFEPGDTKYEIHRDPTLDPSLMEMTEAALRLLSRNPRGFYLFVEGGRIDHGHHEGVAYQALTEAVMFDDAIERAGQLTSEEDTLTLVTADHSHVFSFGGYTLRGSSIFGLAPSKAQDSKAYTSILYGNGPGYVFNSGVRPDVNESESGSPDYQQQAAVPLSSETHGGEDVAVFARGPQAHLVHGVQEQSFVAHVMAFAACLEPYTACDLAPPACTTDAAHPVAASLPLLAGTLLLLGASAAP
bIAP act – bovine intestinal alkaline phosphatase activators, primary screen, biochemical, bovine IAP, CDP-star luminescence | alkaline phosphatase, intestinal [Bos taurus] | 0.17% of 200,000 active | activation factor at 20 µM | AID 1016, 2008 | purified bovine IAP, 30 min; stronger effect = higher value; fold of DMSO-control signal, blank-subtracted;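 active = activation factor of 2 or more at 20 µM, a signal rise over negative controls twice the positive control's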
bIAP inh – bovine intestinal alkaline phosphatase inhibitors, primary screen, selectivity assay for TNAP inhibitor project, biochemical, bovine IAP, CDP-star luminescence; purified bovine IAP, 30 min; alkaline phosphatase, intestinal [Bos taurus]; inhibition, % at 20 µM; 190,000 tested, under 10 active;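 active = over 50% inhibition of intestinal alkaline phosphatase at 20 µM in the single-dose screen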
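Assay system – bovine IAP enzyme · Quantity – bovine IAP at 1/65,000,000 final dilution · Detection – CDP-star luminescence signal · Times – 30 min reaction at room temperature · Also added – CDP-star substrate at 30 µM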
mIAP act – activators of mouse IAP, primary screen, biochemical, luminescence, uHTS; AID 2805, 2010; intestinal alkaline phosphatase [Mus musculus]; activation factor at 10 µM; 0.24% of 330,000 active; muIAP, CDP-Star luminescence, 30 min; stronger effect = higher value; 1 = vehicle-only enzyme signal, 0 = enzyme-free wells;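 active = activation factor of at least 2 at 20 µM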
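also added = chemiluminescent substrate CDP-Star | test system = mouse IAP enzyme | signal = chemiluminescence readout | compound = DMSO-dissolved test compounds | incubation = 30 min at room temperature | benchmarks = DMSO wells, no-enzyme wells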
hIAP inh – human IAP inhibitors, primary screen, biochemical, luminescence, uHTS. Intestinal-type alkaline phosphatase (Homo sapiens), P09923. purified IAP, CDP-Star luminescence, 30 min. inhibition, % at 10 µM. 0.12% of 330,000 active. AID 2544, 2010;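 active = inhibition reaching a set limit with compound at 10 µM in the primary screen, cut at about 35% in these data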
mIAP inh conf – inhibitors of mouse IAP, confirmation, biochemical, luminescence, single concentration; shares compounds with mIAP block; purified mouse IAP, CDP-Star luminescence, 30 min; inhibition, % at 10 µM; 4.7% of 11,000 active; AID 434971, 2010;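 active = inhibition of at least 40% at 10 µM in either of the two replicates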
Hits are given with their value; i = inactive; nt = not tested or not shown.

SMILES | mIAP block | hIAP act | bIAP act | bIAP inh | mIAP act | hIAP inh | mIAP inh conf
Cc1cc(O)c(-c2cc(C(=O)NCc3ccc4c(c3)OCO4)[nH]n2)cc1C | i | i | i | i | i | i | nt
Cc1cc(NC(=O)Nc2cccc(Cl)c2)n(-c2ccccc2)n1 | i | i | nt | nt | 3.04 | i | i
C[C@@H]1O[C@@H](OC2C(O)C(OCCc3ccc(O)c(O)c3)OC(CO)C2OC(=O)/C=C/c2ccc(O)c(O)c2)[C@H](O)[C@H](O)[C@H]1O (some centres undefined) | 46 | i | nt | nt | i | i | 42
COc1ccccc1C(CC(=O)Nc1ccc(Cl)cc1)c1ccc(OC(C)C)cc1 (centres undefined) | i | i | i | nt | 3.7 | i | i
Cc1ccc(C)c(NC(=S)NCc2ccccc2)c1 | i | i | nt | nt | i | i | nt
Cn1nc(C(=O)OCC(=O)Nc2ccc(Cl)cc2Cl)c2ccccc2c1=O | i | i | nt | nt | i | i | nt
O=C(N/N=C/c1ccc(O)c(O)c1O)/C(=C/c1ccc([N+](=O)[O-])cc1)NC(=O)c1ccccc1 | 54.8 | i | i | i | i | i | 59.5
Cc1cc(C)c(S(=O)(=O)Nc2ccc(O)cc2)cc1C | i | i | i | i | i | i | nt
O=c1c2c3c(sc2[nH]c(=S)n1Cc1ccco1)CCC3 | 59 | i | nt | nt | i | i | 64
O=C(CN1C(=O)C(c2ccccc2)Oc2cccnc21)NCc1ccccc1F (centres undefined) | i | i | nt | nt | i | i | nt
N=C1S/C(=C\c2ccco2)C(=O)N1c1nccs1 | 60 | i | i | i | i | i | 65
Cc1ccc(CN2CC(C(=O)NCC(=O)Nc3c(C)cccc3C)CC2=O)cc1 (centres undefined) | i | i | nt | nt | i | i | nt
COc1ccccc1OCC(=O)N1CCCC(Nc2cccc(F)c2)C1 (centres undefined) | i | i | nt | nt | i | i | nt
Nc1c(C(=O)Nc2ccccc2F)sc2nc(-c3ccco3)ccc12 | 48 | i | i | i | i | i | 61
S=c1[nH]nc(-c2n[nH]c3c2CCC3)n1/N=C/C=C/c1ccco1 | 50 | i | nt | nt | i | i | 42
O=C(NC1CCCC1)C(c1ccc(F)cc1)N(Cc1ccc(F)cc1)C(=O)c1ccn[nH]1 (centres undefined) | i | i | 2.4 | i | 2.2 | i | i
CCc1ccc(NC(=O)C(=S)NC2CCCCC2)cc1 | i | i | i | i | i | i | nt
Cc1ccc(N2C(=O)CCC(C(=O)O)C2c2cccs2)cc1 (centres undefined) | i | i | nt | nt | i | i | nt
S=c1[nH]nc(-c2cc(-c3ccccc3)n[nH]2)n1/N=C/c1c(Cl)cccc1Cl | i | i | nt | nt | i | i | nt
CC(C)c1ccc(NC(=O)NC(C)c2ccc3c(c2)OCO3)cc1 (centres undefined) | i | i | nt | nt | 4.5 | i | i
O=C1c2c(O)cc(O)cc2O[C@H](c2ccc(O)c(O)c2)[C@@H]1O | 63.6 | i | i | i | i | i | 58.5
CC(C)(C)OC(=O)N1CCC[C@H]1C(=O)N/N=C/c1cccc2nccnc12 | i | i | nt | nt | i | i | nt
O=C(Sc1ccccc1)c1cccc(Cn2cc(C(F)(F)F)ccc2=O)c1 | i | i | nt | nt | i | i | nt
Cc1ccc(C(=O)Nc2nc(-c3ccco3)c(-c3ccco3)s2)o1 | 64.0 | i | nt | nt | i | i | 68.4
C#CCOCCOCCOCCNc1nc(N2CCN(C(=O)CCCCCCCCCCNC(=O)[C@H](CO)n3cc(CCCSC)nn3)CC2)nc(N2CCN(C(=O)CCCCCCCCCCNC(=O)[C@H](CCCCN)n3cc(C[C@@H](C)CC)nn3)CC2)n1 | i | i | nt | nt | 2.3 | i | i
SMILES | mIAP block | hIAP act | bIAP act | bIAP inh | mIAP act | hIAP inh | mIAP inh conf
Cc1ccc(Sc2ccc(S(=O)(=O)Nc3ccc(C(=O)O)cc3)cc2)cc1C | i | i | nt | nt | i | i | nt
COc1cc(NC(=O)C(=O)NNC(=O)C2CCCCC2)c(OC)cc1Cl | i | i | i | i | i | i | nt
Nc1cc(=O)nc(SCC(=O)Nc2ccccc2Cl)n1-c1ccccc1 | i | i | i | i | i | i | nt
COc1cc2c(cc1OC)C(C)N(C(=O)Nc1ccccc1)CC2 (centres undefined) | i | i | nt | nt | i | i | nt
Cc1ccccc1NCC(=O)N/N=C/c1c(C)c(C(=O)c2ccc(Cl)cc2)n2ccccc12 | i | i | i | i | i | i | nt
C[N+](C)(C)C(Cc1ccccc1)C(=O)[O-] (centres undefined) | 47.3 | i | nt | nt | i | i | 50.9
Oc1ccc(/C=N/Nc2cc(N3CCCC3)nc(N3CCCC3)n2)cc1O | 68 | i | i | i | i | i | 76
Cc1nc2cc(-c3ccsc3-n3c(C)ccc3C)[nH]n2c(=O)c1Cl | 63.3 | i | i | i | i | i | 78.3
Cc1ccc(OCC(=O)NCCCNC(=O)c2cnccn2)cc1C | i | i | nt | nt | i | i | nt
O=C(O)c1cc(S(=O)(=O)Nc2ccc3oc(=O)sc3c2)ccc1O | 65.3 | i | i | i | i | i | 72.1
COc1ccc(CNC(=O)C(=O)NC2CCC(C)CC2)cc1 (centres undefined) | i | i | i | i | i | i | nt
CC1CN(C(=O)c2cc(-c3ccc(Cl)s3)nc3ccccc23)CC(C)O1 (centres undefined) | i | i | nt | nt | i | i | nt
C[C@H](NC(=O)NCc1ccc(F)cc1)C(=O)O | i | i | i | i | i | i | nt
O=C(NCc1ccccc1)Nc1cccc2ccccc12 | i | i | i | i | i | i | nt
Cc1nn(Cc2ccc(Cl)c(Cl)c2)c(C)c1NC(=O)c1cn(-c2ccccc2)nc1-c1ccccc1 | i | i | i | i | 2.9 | i | i
CC(C)[C@H](NC(=O)C1CCN(S(=O)(=O)c2ccc(F)cc2)CC1)C(=O)NCc1ccncc1 | i | i | nt | nt | i | i | nt
O=C(Nc1ccccc1-c1ccccc1)NC1CC2CCCC(C1)N2Cc1ccc(F)cc1 (centres undefined) | i | i | 5.8 | i | 5 | i | i
O=C(c1ccco1)N1CCN(C(=S)Nc2ccccc2C(F)(F)F)CC1 | i | i | nt | nt | i | i | nt
Cc1ccc(C)c(CN2CCC(CNC(=O)Nc3ccc(Cl)cc3)CC2)c1 | i | i | nt | nt | 2.7 | i | i
COc1ccc(NC(=O)Cc2ccc(Cl)cc2)cc1S(=O)(=O)N1CCCCC1 | i | i | nt | nt | i | i | nt
S=c1[nH]nc(-c2cc(-c3ccccc3)n[nH]2)n1/N=C/C=C/c1ccco1 | 48 | i | nt | nt | i | i | 47
CCOC(=O)C1=CN(Cc2cccc(-c3ccc(Cl)nc3)c2)S(=O)(=O)N(C)C1C (centres undefined) | i | nt | nt | nt | i | nt | nt
COc1cccc(NC(=O)Nc2cc(C(=O)O)ccc2C)c1 | i | i | i | i | i | i | nt
S=c1[nH]nc(COc2ccccc2)n1/N=C/C=C/c1ccco1 | 51 | i | nt | nt | i | i | 58

Compound activity: PubChem, Sanford-Burnham Center for Chemical Genomics
